Experimental data pooled from the literature.
PANK3: Pantothenate kinase 3 (PANK3, Homo sapiens, UniProt Q9H999)
PTPN22: Tyrosine-protein phosphatase non-receptor type 22 (PTPN22, Homo sapiens, UniProt Q9Y2R2)
CHEK1: Serine/threonine-protein kinase Chk1 (CHEK1, Homo sapiens, UniProt O14757)
PDE10A: cAMP and cAMP-inhibited cGMP 3',5'-cyclic phosphodiesterase 10A (PDE10A, Homo sapiens, UniProt Q9Y233)
SLC6A3: Sodium-dependent dopamine transporter (SLC6A3, Homo sapiens, UniProt Q01959)
SLC2A1: Solute carrier family 2, facilitated glucose transporter member 1 (SLC2A1, Homo sapiens, UniProt P11166)
HDAC5: Histone deacetylase 5 (HDAC5, Homo sapiens, UniProt Q9UQL6)
PRMT1: Protein arginine N-methyltransferase 1 (PRMT1, Homo sapiens, UniProt Q99873)
Nuclear receptor ROR-gamma: Nuclear receptor ROR-gamma (Mus musculus, UniProt P51450)

Structure (SMILES) | target | test | conditions | IC50
O=C1NC(=O)C(Cc2ccc3cc(OCc4ccccc4F)ccc3c2)S1 (stereo not drawn) | PANK3 | enzyme activity, inhibitor, radiometric | – | 5000 nM
CC(C)C1=CC[C@H]2C(=C1)CC[C@@H]1[C@]2(C)CCC[C@@]1(C)C(=O)O | ATP-citrate synthase (ACLY, Homo sapiens, UniProt P53396) | enzyme activity, inhibitor | – | > 20000 nM
O=C(O)C(=O)CC(=O)c1cccc(N(Cc2ccccc2)Cc2ccccc2)c1 | PTPN22 | enzyme activity, inhibitor, absorbance | pH 7 | 73000 nM
COc1cc2c(cc1OCc1ccncc1)Nc1cc(-c3ccc([N+](=O)[O-])c(OC)c3)ccc1C(=O)N2 | CHEK1 | enzyme activity, inhibitor | – | 5.17 nM
S=C(SSC(=S)N1CCOCC1)N1CCOCC1 | PTPN22 | enzyme activity, inhibitor, fluorescence | pH 6.5 | 23000 nM
Cc1ccc(NC(=O)c2ccc(C)c(C(F)(F)F)c2)cc1C#Cc1nn(C2CCC(O)CC2)c2ncnc(N)c12 (stereo not drawn) | Fibroblast growth factor receptor 2 (FGFR2, Homo sapiens, UniProt P21802) | enzyme activity, inhibitor, radiometric | – | 40 nM
O=C(O)C1=CCCN(CCON=C(c2ccccc2)c2ccccc2)C1 | Sodium- and chloride-dependent GABA transporter 1 (Slc6a1, Rattus norvegicus, UniProt P23978) | ligand displacement, radioligand | – | 210 nM
COc1cc(C[C@H]2C(=O)OC[C@@H]2Cc2ccc(OC)c(OC)c2)ccc1O | PDE10A | enzyme activity, inhibitor | – | > 5000 nM
CC(=O)SCCNC(=O)CCNC(=O)[C@H](O)C(C)(C)COP(=O)(O)OP(=O)(O)OC[C@H]1O[C@@H](n2cnc3c(N)ncnc32)[C@H](O)[C@@H]1OP(=O)(O)O | PANK3 | enzyme activity, inhibitor | – | 170 nM
CC(C)n1nnc(-c2cc(O)cc(Nc3ncnn4ccc(CN5CCC(N)CC5)c34)c2)n1 | AP2-associated protein kinase 1 (AAK1, Homo sapiens, UniProt Q2M2I8) | enzyme activity, inhibitor | – | 0.2 nM
Clc1ccc(C(c2ccccc2)c2nnnn2CCCCN2CCC(CCc3ccccc3)CC2)cc1 (stereo not drawn) | SLC6A3 | transporter uptake, inhibitor | – | 443 nM
C/C(=N\O)c1ccc(-c2ccc(O)c(Cl)c2)c(Cl)c1O | SLC2A1 | transporter uptake, inhibitor, radiometric | – | 7000 nM
CCCC[C@H](NC(=O)[C@H](C)c1c(C)[nH]c2ccc(O)cc12)c1ncc(-c2cc3ccccc3nc2OC)[nH]1 | HDAC5 | enzyme activity, inhibitor | – | > 45000 nM
N=C(NCCCSC[C@H]1O[C@@H](n2cnc3c(NCCCc4ccccc4)ncnc32)[C@H](O)[C@@H]1O)Nc1ccccc1 | PRMT1 | enzyme activity, inhibitor, fluorescence | – | 355 nM
O=C(O)c1cnn2c(-c3cccc(C(F)(F)F)c3)ccnc12 | Toll-like receptor 8 (TLR8, Homo sapiens, UniProt Q9NR97) | reporter gene | – | > 20000 nM
COc1cc(O)c(C(CC(=O)Nc2ccc(C)cc2)c2ccc3c(c2)OCO3)c(OC)c1 (stereo not drawn) | Nuclear receptor ROR-gamma | reporter gene | – | > 50000 nM
C/C(=N\O)c1ccc(-c2cccc(O)c2)c(Cl)c1O | SLC2A1 | transporter uptake, inhibitor, radiometric | – | 15700 nM
COc1cc(N2CCN(C)CC2)ccc1Nc1ncc2c(n1)N(C)c1ccccc1C(=O)N2CC(F)(F)F | Activated CDC42 kinase 1 (TNK2, Homo sapiens, UniProt Q07912) | cell-free assay, TR-FRET | – | 5000 nM
Nc1ccc(-c2ccncc2)cc1NC(=O)N1CCCC1 | HDAC5 | enzyme activity, inhibitor | – | > 33300 nM
Cc1ccc(C(=O)Nc2ccc(Oc3cc4cnn(C)c4cc3-c3cn[nH]c3)c(F)c2)c(=O)n1-c1ccc(F)cc1 | Discoidin domain-containing receptor 2 (DDR2, Homo sapiens, UniProt Q16832) | enzyme activity, inhibitor, radiometric | – | 41 nM
N=C(NCCCSC[C@H]1O[C@@H](n2cnc3c(NCCCc4ccccc4)ncnc32)[C@H](O)[C@@H]1O)NC1CC1 | PRMT1 | enzyme activity, inhibitor, fluorescence | – | 1180 nM
COc1cc(-c2ccc3c(c2)Nc2ccc(CC(=O)N4CCCC(O)C4)cc2NC3=O)ccc1Cl (stereo not drawn) | CHEK1 | enzyme activity, inhibitor | – | 14.8 nM
Clc1ccc(C(c2ccc(Cl)cc2)c2nnnn2CCCCN2CCC(Cc3ccccc3)CC2)cc1 | SLC6A3 | transporter uptake, inhibitor | – | 172 nM

Structure (SMILES) | target | test | conditions | IC50
CC(C)(C)OC(=O)NCCCCOc1ccc(Cl)cc1NC(=O)Nc1cnc(C#N)cn1 | CHEK1 | enzyme activity, inhibitor | – | 8370 nM
COCCNC(=O)Nc1ccc2nc(-c3cccs3)c(-c3cccs3)nc2c1 | Acetyl-coenzyme A synthetase, cytoplasmic (ACSS2, Homo sapiens, UniProt Q9NR19) | enzyme activity, inhibitor, absorbance | – | ~600 nM
c1ccc(CCC2CCN(CCCCn3nnnc3C(c3ccccc3)c3ccccc3)CC2)cc1 | SLC6A3 | transporter uptake, inhibitor | – | 383 nM
COc1ccc(CNc2c(CO)cnc3c(C4CC4)cc(C#N)cc23)cn1 | PDE10A | enzyme activity, inhibitor | – | > 10000 nM
CCN(CC)C(=S)SSC(=S)N(CC)CC | PTPN22 | enzyme activity, inhibitor, fluorescence | pH 6.5 | 47000 nM
Clc1ccc(CC2CCN(CCCCn3nnnc3C(c3ccccc3)c3ccccc3)CC2)cc1Cl | SLC6A3 | transporter uptake, inhibitor | – | 488 nM
Nc1ncnc2c1ncn2[C@@H]1O[C@H](CN(CC[C@H](N)C(=O)O)Cc2ccc3ccccc3c2)[C@@H](O)[C@H]1O | PRMT1 | enzyme activity, inhibitor | – | > 50000 nM
COc1ccc(-c2nsc(NC(=O)[C@@H]3C[C@H]3C)c2C)cc1 | Metabotropic glutamate receptor 5 (GRM5, Homo sapiens, UniProt P41594) | calcium signal, antagonist | – | 118 nM
N=C(NCCCSC[C@H]1O[C@@H](n2cnc3c(NCCCc4ccccc4)ncnc32)[C@H](O)[C@@H]1O)NC1CCC1 | PRMT1 | enzyme activity, inhibitor, fluorescence | – | 249 nM
CCn1ncc2c1-c1cnc(N)c(c1)O[C@H](C)c1cc(F)ccc1-c1nn(C)nc1C2 | Leukocyte tyrosine kinase receptor (LTK, Homo sapiens, UniProt P29376) | enzyme activity, inhibitor, radiometric | – | 5.8 nM
OCc1ccc(-c2ccc(-c3[nH]nc4c3Cc3cc(O)ccc3-4)cc2)cc1 | CHEK1 | enzyme activity, inhibitor | – | > 10000 nM
CC/C=C\C/C=C\C/C=C\C/C=C\C/C=C\CCCC(=O)O | DNA topoisomerase 1 (TOP1, Homo sapiens, UniProt P11387) | enzyme activity, inhibitor | – | 20000 nM
COc1cc(-c2ccc3c(c2)N(C)c2ccccc2NC3=O)ccc1[N+](=O)[O-] | CHEK1 | enzyme activity, inhibitor | – | 1640 nM
Clc1ccc(C(c2ccccc2)c2nnnn2CCCN2CCC(CCCc3ccccc3)CC2)cc1 (stereo not drawn) | SLC6A3 | transporter uptake, inhibitor | – | 843 nM
O=c1cc(-c2ccc(-c3[nH]nc4c3Cc3cc(O)ccc3-4)cc2)cc[nH]1 | CHEK1 | enzyme activity, inhibitor | – | 1250 nM
COc1cc(O)c(C(CC(=O)N2CCCC2)c2ccc3c(c2)OCO3)c(OC)c1 (stereo not drawn) | Nuclear receptor ROR-gamma | reporter gene | – | > 50000 nM
COc1cc(-c2ccc3c(c2)Nc2ncccc2NC3=O)ccc1[N+](=O)[O-] | CHEK1 | enzyme activity, inhibitor | – | > 10000 nM
CSc1ccc(/C=C2/C(C)=C(CC(=O)O)c3cc(F)ccc32)cc1 | PDE10A | enzyme activity, inhibitor | – | > 100000 nM
Clc1ccc(C(c2ccccc2)c2nnnn2CCCCN2CCN(CCCc3ccccc3)CC2)cc1 (stereo not drawn) | SLC6A3 | transporter uptake, inhibitor | – | 415 nM
CO[C@H]1O[C@H](COS(=O)(=O)O)[C@@H](O[C@@H]2O[C@@H](C(=O)O)[C@@H](O[C@H]3O[C@H](COS(=O)(=O)O)[C@@H](O[C@@H]4O[C@H](C(=O)O)[C@@H](O[C@H]5O[C@H](COS(=O)(=O)O)[C@@H](O)[C@H](O)[C@H]5NS(=O)(=O)O)[C@H](O)[C@H]4O)[C@H](OS(=O)(=O)O)[C@H]3NS(=O)(=O)O)[C@H](O)[C@H]2OS(=O)(=O)O)[C@H](O)[C@H]1NS(=O)(=O)O | Coagulation factor XI (F11, Homo sapiens, UniProt P03951) | enzyme activity, inhibitor, absorbance | pH 7.4 | > 360000 nM
Fc1ccc(C(c2ccc(F)cc2)c2nnnn2CCCCN2CCC(Cc3ccccc3)CC2)cc1 | SLC6A3 | transporter uptake, inhibitor | – | 57.9 nM
COc1cc(-c2ccc3c(c2)Nc2ccc(N)cc2NC3=O)ccc1[N+](=O)[O-] | CHEK1 | enzyme activity, inhibitor | – | 16.6 nM
